Results from different studies.
Compare with care: the assays were run in different laboratories.
Target: Dual specificity mitogen-activated protein kinase kinase 5 (MAP2K5, Homo sapiens, UniProt Q13163)
One construct used (Q13163 1-448): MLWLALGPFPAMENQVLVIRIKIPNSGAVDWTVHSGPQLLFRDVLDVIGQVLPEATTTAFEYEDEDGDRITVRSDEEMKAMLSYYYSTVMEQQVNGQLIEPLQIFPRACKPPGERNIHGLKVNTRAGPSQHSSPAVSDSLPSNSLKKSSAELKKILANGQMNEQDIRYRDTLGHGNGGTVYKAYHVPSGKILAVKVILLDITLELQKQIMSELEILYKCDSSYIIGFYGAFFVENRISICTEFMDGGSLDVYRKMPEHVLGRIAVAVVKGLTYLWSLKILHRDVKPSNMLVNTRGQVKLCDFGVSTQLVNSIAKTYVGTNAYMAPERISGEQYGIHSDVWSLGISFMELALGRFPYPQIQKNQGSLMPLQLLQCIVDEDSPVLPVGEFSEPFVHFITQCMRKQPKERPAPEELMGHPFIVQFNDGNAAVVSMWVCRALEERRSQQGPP

SMILES	observed	technique	concentration	remaining binding
O=C(c1ccc(Nc2ncc(Cl)c(-c3cc4ccccc4s3)n2)cc1)N1CCC(N2CCCC2)CC1	binding	competition with immobilised ligand	1 µM	2.9%
COc1ccnn2ncc(-c3ccnc(N(C)C)n3)c12	binding		1 µM	76%
C[C@@H]1CN(c2cc(-c3nn(C)c4ccc(OC5(C)CC5)cc34)ncn2)C[C@H](C)O1	cell-free assay	competition with immobilised ligand	1 µM	93%
COc1cnc(Nc2cccc(S(N)(=O)=O)c2)nc1N1CCN(c2ccccc2)CC1	binding	competition with immobilised ligand	1 µM	84%
CN(C)c1nccc(-c2cnn3ncccc23)n1	binding		1 µM	68%
O=C(c1ccc(Nc2nccc(-c3cc4ccccc4s3)n2)cc1)N1CCC(N2CCCC2)CC1	binding	competition with immobilised ligand	1 µM	16%
FC(F)(F)Oc1cccc(-c2cnc3ccc(-c4ccncc4)nn23)c1	cell-free assay	competition with immobilised ligand	5 µM	35%
N#Cc1ccc(Nc2ccc3[nH]c(=O)[nH]c3c2)c(Cl)c1	cell-free assay	competition with immobilised ligand	1 µM	100%
C[C@H]1CCN(c2nccc(-c3cnn4ncccc34)n2)C1	binding		1 µM	81%
COc1ncc2cc3ccccc3nc2c1C#N	cell-free assay	competition with immobilised ligand	5 µM	94%
CCN1CCN(Cc2ccc(C(=O)Nc3ccc(C)c(Oc4ccc5c(c4)CC(=O)N5)c3)cc2C(F)(F)F)CC1	binding	competition with immobilised ligand	1 µM	100%
c1cnn2ncc(-c3ccnc(N4CCC45COC5)n3)c2c1	binding		1 µM	30%
O=C(NCC1CCOCC1)c1n[nH]cc1NC(=O)c1c(F)cccc1F	binding	competition with immobilised ligand	1 µM	68%
C=CC(=O)N1CCC(C(=O)NCC(=O)N2CCN(c3nc(-c4cnc(N)nc4C(F)F)nc(N4CCOCC4)n3)CC2)CC1	binding	competition with immobilised ligand	1 µM	77%
CS(=O)(=O)N1CCCC(NC(=O)[C@H](CCC2CCCCC2)NC(=O)c2ccc(CNc3ncnc4c3nnn4-c3ccccc3)cc2)C1 (stereo partly shown)	cell-free assay	competition with immobilised ligand	0.1 µM	100%
Cc1cnc(Nc2ccc(C(=O)N3CCC(N4CCCC4)CC3)cc2)nc1-c1cc2ccccc2s1	binding	competition with immobilised ligand	1 µM	0.4%
NS(=O)(=O)c1cc(NC(=O)Cc2ccccc2)ccc1Oc1cccc(Cl)c1	cell-free assay	competition with immobilised ligand	1 µM	88%
COc1cnc(Nc2cccc(S(N)(=O)=O)c2)nc1N1CCN(c2ccccc2)C(=O)C1	binding	competition with immobilised ligand	1 µM	67%
CC(=O)C1=C(C)N(c2cccc(C(F)(F)F)c2)C(=O)N[C@@H]1c1ccc(C#N)nc1	cell-free assay	competition with immobilised ligand	1 µM	100%
N[C@@H]1CCN(c2nccc(-c3cnn4ncccc34)n2)C1	binding		1 µM	97%
Cc1c[nH]c2nccc(Oc3c(F)cc(Nc4cc(Cl)nc(N)n4)cc3F)c12	cell-free assay	competition with immobilised ligand	0.1 µM	82%
CN(C)c1nccc(-c2cnc3ncccn23)n1	binding		1 µM	48%
